# ChEMBL document CHEMBL1126934, “Non-peptide ligands for opioid receptors. Design of kappa-specific agonists” (J Med Chem, 1993)
# How the values were obtained:
# [1] = molecular target: Delta-type opioid receptor (Rattus norvegicus) (UniProt P33533); assay: Binding affinity for rat delta opioid receptor was evaluated by displacing [3H]- diprenorphine
# Mu-type opioid receptor = Mu-type opioid receptor (Rattus norvegicus, UniProt P33535); assay: Binding affinity for mu opioid receptor was evaluated by displacing [3H]- diprenorphine
# Mu-type opioid receptor, sequence (P33535 whole entry): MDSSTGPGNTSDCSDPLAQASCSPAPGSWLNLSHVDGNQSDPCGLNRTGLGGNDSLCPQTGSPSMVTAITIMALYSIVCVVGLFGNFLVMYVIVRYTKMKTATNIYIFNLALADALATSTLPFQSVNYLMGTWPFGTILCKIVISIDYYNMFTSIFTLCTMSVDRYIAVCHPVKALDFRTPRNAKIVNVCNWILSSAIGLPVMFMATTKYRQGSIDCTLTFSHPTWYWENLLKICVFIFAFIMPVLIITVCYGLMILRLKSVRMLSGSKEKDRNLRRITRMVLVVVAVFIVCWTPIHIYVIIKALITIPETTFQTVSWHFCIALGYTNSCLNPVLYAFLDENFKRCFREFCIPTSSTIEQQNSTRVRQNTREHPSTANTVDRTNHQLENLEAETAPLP
# Method in brief: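 Rat brain minus cerebellum, homogenised in Tris-HCl pH 7.4, spun 40000g 30 min, membranes resuspended at 0.5 mg/mL protein in 50 mM Tris-HCl pH 7.6. Competition against [3H]diprenorphine; nonspecific binding defined with DAGO (100 nM). Ki via Cheng-Prusoff; triplicate curves, n = 5.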
# [2] = molecular target: T1, Kappa-type opioid receptor (Cavia porcellus, UniProt P41144); assay: Binding affinity for kappa opioid receptor was evaluated by displacing [3H]- diprenorphine
# T1 sequence (P41144 whole entry): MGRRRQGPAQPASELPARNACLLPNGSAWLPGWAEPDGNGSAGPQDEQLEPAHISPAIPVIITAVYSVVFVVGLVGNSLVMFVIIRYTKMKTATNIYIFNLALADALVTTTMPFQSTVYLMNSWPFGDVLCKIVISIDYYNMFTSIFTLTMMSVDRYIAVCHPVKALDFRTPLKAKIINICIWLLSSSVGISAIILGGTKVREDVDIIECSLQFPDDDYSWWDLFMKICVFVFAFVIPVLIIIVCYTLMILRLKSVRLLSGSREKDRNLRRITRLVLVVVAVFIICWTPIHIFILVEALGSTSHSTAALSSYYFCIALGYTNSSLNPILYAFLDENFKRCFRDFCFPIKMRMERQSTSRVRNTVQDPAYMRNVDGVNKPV
# Mus musculus = assay: Antinociceptive activity determined in mouse tail flick assay 30 min after sc injection (peak effect); format: functional; settings: 0.5 h
# Method in brief: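 Male Swiss mice (20-25 g), tail flick nociceptive threshold, cutoff 8 s. Drug given sc; read 30 min after injection. ED50 with confidence limits by Litchfield and Wilcoxon method.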
# [3] = molecular target: T1, Kappa-type opioid receptor
# [4] = molecular target: T1, Kappa-type opioid receptor; remark: listed apart in the source
# Delta-type opioid receptor (Rattus norvegicus), sequence (P33533 whole entry): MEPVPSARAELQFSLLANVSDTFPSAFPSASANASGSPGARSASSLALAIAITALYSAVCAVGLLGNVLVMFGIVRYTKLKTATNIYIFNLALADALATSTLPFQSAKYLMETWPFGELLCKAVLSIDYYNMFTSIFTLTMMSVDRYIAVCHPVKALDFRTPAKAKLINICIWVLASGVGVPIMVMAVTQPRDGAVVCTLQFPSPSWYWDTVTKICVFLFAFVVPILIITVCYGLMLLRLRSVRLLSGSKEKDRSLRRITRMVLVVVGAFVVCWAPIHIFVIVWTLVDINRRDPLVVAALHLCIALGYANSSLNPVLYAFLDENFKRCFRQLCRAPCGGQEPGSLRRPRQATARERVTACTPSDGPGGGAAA
SMILES,Binding affinity [1],Ki (Mu-type opioid receptor),Ki [2],ED50 (Mus musculus),Ki [3],Ki [4]
CCCOC(=O)[C@]1(c2ccccc2)CC1CN1CC[C@@]2(C)c3cc(O)ccc3C[C@@H]1[C@@H]2C (stereo not given in full),> 25 µM,> 25 µM,6430 nM,–,–,–
COC(=O)[C@@]1(c2ccccc2)C[C@@H]1CN1CC[C@@]2(C)c3cc(O)ccc3C[C@@H]1[C@@H]2C,> 25 µM,> 25 µM,2640 nM,–,–,–
C[C@H]1[C@H]2Cc3ccc(O)cc3[C@]1(C)CCN2CC1C[C@]1(C(=O)O)c1ccccc1 (stereo not given in full),–,> 25 µM,> 25000 nM,–,–,–
CC1[C@H]2Cc3ccc(O)cc3[C@]1(C)CCN2CCCc1ccccc1 (stereo not given in full),–,0.825 µM,1120 nM,–,–,–
CCCCOC(=O)[C@]1(c2ccccc2)CC1CN1CC[C@@]2(C)c3cc(O)ccc3C[C@@H]1[C@@H]2C (stereo not given in full),> 25 µM,> 25 µM,> 25000 nM,–,–,–
COC(=O)[C@]1(c2ccccc2)C[C@@H]1CN1CC[C@@]2(C)c3cc(O)ccc3C[C@@H]1[C@@H]2C,> 25 µM,> 25 µM,866 nM,4.52 mg/kg,833 nM,2620 nM
CCC12CCN(CC3CC3)C(C(=O)c3ccc(O)cc31)C2C (stereo not given),–,0.69 µM,–,–,–,–
CCOC(=O)[C@]1(c2ccccc2)CC1CN1CC[C@@]2(C)c3cc(O)ccc3C[C@@H]1[C@@H]2C (stereo not given in full),> 25 µM,> 25 µM,4430 nM,–,–,–
CN1CC[C@]23c4c5ccc(O)c4O[C@H]2[C@@H](O)C=C[C@H]3[C@H]1C5 [MORPHINE],1.22 µM,–,–,4.99 mg/kg,–,–
COC(=O)[C@]1(c2ccccc2)C[C@H]1CN1CC[C@@]2(C)c3cc(O)ccc3C[C@@H]1[C@@H]2C,> 25 µM,> 25 µM,240 nM,–,224 nM,926 nM
